# Tests used:
# [1] = target: T1, Muscarinic acetylcholine receptor M2 (Homo sapiens, UniProt P08172); test: Displacement of [3H]NMS from human M2 AChR expressed in CHO cell membranes after 1 to 2 hrs by liquid scintillation spectrometry method
# T1 sequence (P08172 whole entry): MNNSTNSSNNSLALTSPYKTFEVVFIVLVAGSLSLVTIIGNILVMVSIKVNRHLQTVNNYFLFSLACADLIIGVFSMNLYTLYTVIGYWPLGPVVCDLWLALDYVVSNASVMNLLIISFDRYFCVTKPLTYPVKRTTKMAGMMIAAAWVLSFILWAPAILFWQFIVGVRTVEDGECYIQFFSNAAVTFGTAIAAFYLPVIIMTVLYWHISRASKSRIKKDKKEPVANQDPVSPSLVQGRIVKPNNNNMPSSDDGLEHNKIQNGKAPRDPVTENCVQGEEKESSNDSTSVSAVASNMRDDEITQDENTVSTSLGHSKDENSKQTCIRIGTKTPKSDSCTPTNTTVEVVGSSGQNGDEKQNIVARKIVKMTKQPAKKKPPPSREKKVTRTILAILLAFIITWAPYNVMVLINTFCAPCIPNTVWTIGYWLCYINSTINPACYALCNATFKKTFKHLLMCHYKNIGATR
# How it was run: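 CHO membranes expressing the human subtype (20 µg protein/well) with 0.3 nM [3H]NMS and analog (1 nM–100 µM) in 50 mM Tris-HCl pH 7.4, 2 h at 25 °C. […] Filtered on GF/B, washed, counted by scintillation. IC50 taken from curves to give Ki; three independent experiments in duplicate.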
# [2] = target: T2, Muscarinic acetylcholine receptor M1 (Homo sapiens, UniProt P11229); test: Displacement of [3H]NMS from human M1 AChR expressed in CHO cell membranes after 1 to 2 hrs by liquid scintillation spectrometry method; assay type: cell-based
# T2 sequence (P11229 whole entry): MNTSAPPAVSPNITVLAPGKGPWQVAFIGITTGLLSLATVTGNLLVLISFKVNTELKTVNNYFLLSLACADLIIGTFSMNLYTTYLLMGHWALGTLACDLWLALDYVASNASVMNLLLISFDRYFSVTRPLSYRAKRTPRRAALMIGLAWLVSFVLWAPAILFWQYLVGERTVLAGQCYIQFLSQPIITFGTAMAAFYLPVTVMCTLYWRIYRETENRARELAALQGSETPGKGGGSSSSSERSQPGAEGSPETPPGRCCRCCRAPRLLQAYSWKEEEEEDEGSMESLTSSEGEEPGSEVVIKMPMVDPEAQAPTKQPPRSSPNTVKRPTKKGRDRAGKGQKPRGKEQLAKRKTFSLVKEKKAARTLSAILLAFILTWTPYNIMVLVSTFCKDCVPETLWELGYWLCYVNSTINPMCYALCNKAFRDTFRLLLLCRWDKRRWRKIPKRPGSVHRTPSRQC
# [3] = species on record: Homo sapiens; test: Selectivity ratio of Ki for displacement of [3H]NMS from human M2 AChR expressed in CHO cell membranes to Ki for displacement of [3H]NMS from human M3 AChR expressed in CHO cell membranes
# [4] = species on record: Homo sapiens; test: Selectivity ratio of Ki for displacement of [3H]NMS from human M1 AChR expressed in CHO cell membranes to Ki for displacement of [3H]NMS from human M5 AChR expressed in CHO cell membranes
# [5] = target: T3, Muscarinic acetylcholine receptor M1 (Homo sapiens) (UniProt P11229); conditions: CHO, at 100 µM
# T3 sequence (whole entry): T2 sequence (P11229 whole entry)
# [6] = target: T4, Muscarinic acetylcholine receptor M5 (Homo sapiens, UniProt P08912); test: Displacement of [3H]NMS from human M5 AChR expressed in CHO cell membranes after 1 to 2 hrs by liquid scintillation spectrometry method
# T4 sequence (P08912 whole entry): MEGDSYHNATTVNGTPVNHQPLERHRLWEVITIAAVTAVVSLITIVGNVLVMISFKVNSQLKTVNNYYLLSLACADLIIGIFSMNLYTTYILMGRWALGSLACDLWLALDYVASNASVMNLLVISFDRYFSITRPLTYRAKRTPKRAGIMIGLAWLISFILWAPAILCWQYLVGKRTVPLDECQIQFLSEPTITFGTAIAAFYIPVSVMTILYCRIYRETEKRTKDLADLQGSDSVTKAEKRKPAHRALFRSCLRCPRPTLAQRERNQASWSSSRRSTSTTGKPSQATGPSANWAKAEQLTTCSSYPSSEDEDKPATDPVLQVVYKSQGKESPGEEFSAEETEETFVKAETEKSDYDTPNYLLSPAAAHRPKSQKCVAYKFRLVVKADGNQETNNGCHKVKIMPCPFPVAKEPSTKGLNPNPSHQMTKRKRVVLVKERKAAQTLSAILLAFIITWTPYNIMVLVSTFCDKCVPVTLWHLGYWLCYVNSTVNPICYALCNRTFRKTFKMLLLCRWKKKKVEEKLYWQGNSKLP
# How it was run: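 CHO membranes expressing human M5 (10 µg protein/well) with 0.3 nM [3H]NMS and analog (1 nM–100 µM) in 50 mM Tris-HCl pH 7.4, 2 h at 25 °C. Filtered on GF/B, counted by scintillation. IC50 converted to Ki; three independent experiments in duplicate.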
# [7] = target: T5, Muscarinic acetylcholine receptor M3 (Homo sapiens, UniProt P20309); test: Displacement of [3H]NMS from human M3 AChR expressed in CHO cell membranes after 1 to 2 hrs by liquid scintillation spectrometry method; assay type: cell-based
# Target sequence in this assay (P20309 whole entry): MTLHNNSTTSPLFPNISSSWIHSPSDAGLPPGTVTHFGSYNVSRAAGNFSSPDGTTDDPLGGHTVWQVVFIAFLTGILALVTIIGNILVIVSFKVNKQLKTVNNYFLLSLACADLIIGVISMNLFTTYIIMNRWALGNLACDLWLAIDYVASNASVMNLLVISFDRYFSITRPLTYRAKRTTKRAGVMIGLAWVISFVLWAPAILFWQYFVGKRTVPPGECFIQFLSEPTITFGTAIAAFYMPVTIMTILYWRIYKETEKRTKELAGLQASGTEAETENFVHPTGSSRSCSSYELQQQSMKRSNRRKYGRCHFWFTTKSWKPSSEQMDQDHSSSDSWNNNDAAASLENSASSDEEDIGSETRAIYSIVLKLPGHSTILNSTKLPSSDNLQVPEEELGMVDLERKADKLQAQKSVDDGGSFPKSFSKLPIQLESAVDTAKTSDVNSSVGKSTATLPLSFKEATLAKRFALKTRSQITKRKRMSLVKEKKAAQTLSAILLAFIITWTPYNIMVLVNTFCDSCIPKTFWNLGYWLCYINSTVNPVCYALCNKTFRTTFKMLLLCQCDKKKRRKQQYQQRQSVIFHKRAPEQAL
# [8] = target: T6, Muscarinic acetylcholine receptor M5 (Homo sapiens) (UniProt P08912); test: Displacement of [3H]NMS from human M5 AChR expressed in CHO cell membranes at 100 uM after 1 to 2 hrs by liquid scintillation spectrometry method relative to control
# T6 sequence (whole entry): T4 sequence (P08912 whole entry)
# How it was run: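 CHO membranes expressing human M5 (10 µg protein/well) with 0.3 nM [3H]NMS and analog (1 nM–100 µM) in 50 mM Tris-HCl pH 7.4, 2 h at 25 °C. […] Filtered on GF/B, counted by scintillation. IC50 converted to Ki; three independent experiments in duplicate.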
# [9] = target: T5, Muscarinic acetylcholine receptor M3; conditions: CHO, at 100 µM
# Target sequence in this assay (P20309 whole entry, looked up): as the sequence (P20309 whole entry) above
# [10] = target: T7, Muscarinic acetylcholine receptor M2 (Homo sapiens) (UniProt P08172); test: Displacement of [3H]NMS from human M2 AChR expressed in CHO cell membranes at 100 uM after 1 to 2 hrs by liquid scintillation spectrometry method relative to control
# T7 sequence (whole entry): T1 sequence (P08172 whole entry)
# How it was run: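 CHO membranes expressing the human subtype (20 µg protein/well) with 0.3 nM [3H]NMS and analog (1 nM–100 µM) in 50 mM Tris-HCl pH 7.4, 2 h at 25 °C. Filtered on GF/B, washed, counted by scintillation. IC50 taken from curves to give Ki; three independent experiments in duplicate.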
Structure (SMILES),Ki [1] [µM],Ki [2] [µM],Ratio Ki [3],Ratio Ki [4],Imax [5] [%],Ki [6] [µM],Ki [7] [µM],Imax [8] [%],Imax [9] [%],Imax [10] [%]
COc1ccc(CCN(C(=O)OC2CN3CCC2CC3)c2ccccc2)cc1OC (racemic),0.35,0.095,5.7,1.5,100,0.065,0.06,99.8,99.7,98.6
CN1[C@@H]2CC[C@H]1C[C@@H](OC(=O)C(CO)c1ccccc1)C2 (stereo partly drawn),–,–,–,–,–,–,–,96.7,–,–
COc1ccc(COC(=O)N(c2ccccc2)C2CN3CCC2CC3)cc1F (stereo not drawn),0.1,0.07,1.8,1.5,99.5,0.04,0.05,96.7,100,98.8
O=C(OCCCc1ccc(F)c(F)c1)N(c1ccccc1)C1CN2CCC1CC2 (stereo not drawn),–,0.3,–,3,100,0.1,0.22,99.4,99.5,–
COc1ccc(COC(=O)N(c2ccccc2)C2CN3CCC2CC3)cc1OC (stereo not drawn),–,0.77,–,1.4,96.8,0.55,1.02,98.7,95.4,–
COc1ccc(CCOC(=O)N(c2ccccc2)C2CN3CCC2CC3)cc1OC (stereo not drawn),–,6.98,–,2,90.6,3.49,2.76,94,85.9,–
O=C(OCCc1ccc(Cl)c(Cl)c1)N(c1ccccc1)C1CN2CCC1CC2 (stereo not drawn),–,0.37,–,4.5,99.9,0.08,0.26,98.8,99.8,–
COc1ccc(CCOC(=O)N(c2ccccc2)C2CN3CCC2CC3)cc1 (stereo not drawn),–,0.76,–,3.3,98.4,0.23,0.42,98.9,99.3,–
COc1ccc(CCN(C(=O)OC2CCN(C)CC2)c2ccccc2)cc1OC,–,0.77,–,2,99,0.38,1.28,96.5,96.6,–
COc1ccc(CCCOC(=O)N(c2ccccc2)C2CN3CCC2CC3)cc1 (stereo not drawn),–,0.59,–,0.9,98.5,0.64,0.39,99.5,96.8,–
COc1ccc(CCCOC(=O)N(c2ccccc2)C2CN3CCC2CC3)cc1F (stereo not drawn),–,0.43,–,1.7,100,0.26,0.25,99.4,99.8,–
COc1ccc(CCN(C(=O)OC2C[C@H]3CC[C@H](C2)N3C)c2ccccc2)cc1 (stereo partly drawn),–,0.35,–,1.5,99.7,0.24,0.27,97.9,98.9,–
O=C(OCCCc1ccccc1)N(c1ccccc1)C1CN2CCC1CC2 (stereo not drawn),–,0.78,–,3,99.1,0.26,0.55,95.7,98.9,–
Cc1ccc(CCCOC(=O)N(c2ccccc2)C2CN3CCC2CC3)cc1F (stereo not drawn),–,0.2,–,1.5,100,0.13,0.13,99.9,100,–
O=C(OCCc1ccccc1)N(c1ccccc1)C1CN2CCC1CC2 (stereo not drawn),–,0.79,–,3,88.5,0.26,0.3,96.9,99.1,–
COc1ccc(CCCOC(=O)N(c2ccccc2)C2CN3CCC2CC3)cc1OC (stereo not drawn),–,1.46,–,0.9,97.1,1.61,1.56,99,96.3,–
COc1ccc(COC(=O)N(c2ccccc2)C2CN3CCC2CC3)cc1 (stereo not drawn),–,0.71,–,1.5,97.9,0.47,1.15,97.1,95.7,–
COc1ccc(CCN(C(=O)OC2CCCN(C)C2)c2ccccc2)cc1OC (stereo not drawn),–,4.3,–,1,94.3,4.49,4.36,89.2,85.6,–
COc1ccc(CCN(C(=O)OC2C[C@H]3CC[C@H](C2)N3C)c2ccccc2)cc1OC (stereo partly drawn),–,1.87,–,1.4,95.3,1.37,2.8,95.9,88.8,–
COc1ccc(CCN(C(=O)OC2CCN(C)CC2)c2ccccc2)cc1,–,0.28,–,1.5,99.8,0.19,0.57,99.7,99.7,–
CN1CCCC(OC(=O)N(CCc2ccc(F)cc2)c2ccccc2)C1 (stereo not drawn),–,0.12,–,0.8,99.9,0.15,0.35,99.9,99,–
O=C(OCCc1ccc2c(c1)OCO2)N(c1ccccc1)C1CN2CCC1CC2 (stereo not drawn),–,0.63,–,2.6,99.6,0.24,0.29,97.1,98,–
CN1CCC(OC(=O)N(CCc2ccc(F)cc2)c2ccccc2)CC1,–,0.07,–,1.2,100,0.06,0.14,100,100,–
COc1ccc(CCN(C(=O)OC2CCCN(C)C2)c2ccccc2)cc1 (stereo not drawn),–,0.69,–,0.7,98.6,1.05,1.32,97.7,96.2,–

# — ChEMBL document CHEMBL4371071, “Muscarinic agonist, (±)-quinuclidin-3-yl-(4-fluorophenethyl)(phenyl)carbamate: High affinity, but low subtype selectivity for human M1 - M5 muscarinic acetylcholine receptors” (Bioorg Med Chem Lett, 2019)
